Measurements reported in ChEMBL document CHEMBL1926521, “Arylcyanoacrylamides as inhibitors of the Dengue and West Nile virus proteases” (Bioorg Med Chem, 2011).
Active and inactive are the calls of the source. The calls are words filed in the database; no cut-off is given here.

How the values were obtained:
Dengue virus = assay: Inhibition of Dengue virus NS2B-NS3 protease expressed in Escherichia coli BL21 lambda (DE3) using Abz-NleKRRS-3-(NO2)Y as substrate at 50 uM preincubated for 15 mins before substrate addition measured up to 15 mins by spectrofluorimetry
In short: (§1)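 Single-concentration screen against His-tagged NS2B-NS3 protease (Ni²⁺-affinity purified from E. coli). Enzyme was 100 nM for Dengue or 150 nM for West Nile. Inhibitor at 50 µM was preincubated 15 min with enzyme, then internally quenched FRET substrate (final 50 µM) was added. Read at ex 320/em 405 nm for 15 min. Rate taken as RFU/s; % inhibition is the mean of triplicates.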

West Nile virus = assay: Inhibition of West Nile virus NS2B-NS3 protease expressed in Escherichia coli BL21 lambda (DE3) using Abz-GLKRGG-3-(NO2)Y as substrate at 50 uM preincubated for 15 mins before substrate addition measured up to 15 mins by spectrofluorimetry; in short: as §1
Prothrombin = Prothrombin (Homo sapiens, UniProt P00734); assay: Inhibition of human thrombin using Boc-VPR-AMC as substrate at 25 uM preincubated for 15 mins before substrate addition measured up to 10 mins by spectrofluorimetry

| Structure (SMILES) | inhibition (Dengue virus) | inhibition (West Nile virus) | inhibition (Prothrombin) |
| --- | --- | --- | --- |
| COc1cc(CC(C#N)C(N)=O)cc(OC)c1OC (stereo not given) | inactive | inactive | inactive |
| CN(C)c1ccc(/C=C(\C#N)C(=O)O)cc1 | 38.7% | 46.5% | 13.3% |
| N#C/C(=C\c1ccccc1N1CCOCC1)C(N)=O | 10.4% | 7.7% | 7.4% |
| CN(C)c1ccc(/C=C/CC(C#N)C(=O)NC2CC2)cc1 (stereo not given) | 9% | 37% | 6.7% |
| CN(C)c1ccc(/C=C(\C#N)C(N)=O)cc1 | 35.1% | 46% | 21.6% |
| CN(C)c1ccc(C=C(C#N)C#N)cc1 | 8.7% | 8.8% | 16.3% |
| N#C/C(=C\c1sccc1Br)C(N)=O | 18.4% | 19.3% | 10.1% |
| N#C/C(=C\c1ccc(F)cc1)C(N)=O | 22.5% | 16% | 7.9% |
| CN1CCN(C(=O)/C(C#N)=C/c2ccc(O)cc2)CC1 | 35.4% | 35.1% | 20.8% |
| N#C/C(=C\c1ccc(N2CCNCC2)cc1)C(N)=O | 28.6% | 45% | 26.1% |
| COc1ccc(/C=C(\C#N)C(N)=O)cc1OC | 19.2% | 22% | 20% |
| CC(C)c1ccc(/C=C(\C#N)C(=O)NCc2ccccn2)cc1 | 24.9% | 39.5% | 11.6% |
| N#C/C(=C\c1ccc([N+](=O)[O-])cc1)C(N)=O | inactive | 10.5% | inactive |
| N#C/C(=C\c1ccc(C(=O)N2CCOCC2)cc1)C(=O)NC1CC1 | 22.9% | 23% | 9% |
| CC(=O)Oc1ccc(/C=C(\C#N)C(N)=O)cc1 | 43.1% | 28.8% | 24.4% |
| CCN(CC)C(=O)/C(C#N)=C/c1cc(O)c(O)c([N+](=O)[O-])c1 | 21% | 32.4% | 21.9% |
| N#C/C(=C\c1ccc(Cl)cc1Cl)C(N)=O | 14.7% | 10.7% | 8.5% |
| CN1CCN(c2ccc(/C=C(\C#N)C(N)=O)cc2)CC1 | 32.3% | 40.9% | 22% |
| N#C/C(=C\c1ccc(C(=O)O)cc1)C(=O)NC1CC1 | 20% | 31% | 15.9% |
| N#C/C(=C\c1ccc(O)cc1)C(=O)NCc1ccccn1 | 46.6% | 41.8% | 18.9% |
| N#C/C(=C\c1ccc(N2CCCCC2)cc1)C(N)=O | 14% | 24.2% | 20% |
| N#C/C(C(N)=O)=C1\CCc2ccccc21 | 23.2% | 24.1% | 10.3% |
| N#C/C(=C\c1ccc(Br)s1)C(N)=O | 20.2% | 19.2% | 26.3% |
| Cc1ccc(/C=C(\C#N)C(N)=O)cc1 | 32.2% | 22.8% | inactive |
| COc1ccc(/C=C(\C#N)C(N)=O)cc1 | 19.7% | 23.4% | 16.7% |
| CC(C)/C(=C(\C#N)C(N)=O)c1ccccc1 | inactive | 13.8% | 10.1% |
| N#C/C(=C\c1cccnc1)C(N)=O | inactive | inactive | inactive |
| COc1cc(/C=C(\C#N)C(N)=O)ccc1O | 43.2% | 42.9% | 17.4% |

| Structure (SMILES) | inhibition (Dengue virus) | inhibition (West Nile virus) | inhibition (Prothrombin) |
| --- | --- | --- | --- |
| N#C/C(=C\c1cccc(C(=O)O)c1)C(=O)NC1CC1 | 20.2% | 20.1% | 11.9% |
| N#C/C(=C\c1ccc(O)cc1)C(=O)N1CCOCC1 | 32.2% | 49.9% | 18% |
| CC(=C\c1ccccc1)/C=C(\C#N)C(=O)NCC1CCCO1 (stereo not given) | 36.8% | 30.1% | 28.7% |
| N#C/C(=C\c1cc(O)c(O)c([N+](=O)[O-])c1)C(N)=O | 24.3% | 28.2% | 22.5% |
| N#C/C(=C\c1ccc(N2CCOCC2)cc1)C(N)=O | 28.2% | 35.3% | 19.2% |
| N#C/C(=C\c1ccc(Br)cc1)C(=O)NC1CC1 | 10.9% | 22.6% | inactive |
| CC(C)c1ccc(/C=C(\C#N)C(=O)NC2CC2)cc1 | 18.2% | 22.2% | 17.9% |
| N#C/C(=C\c1cccc(C(=O)NC2CC2)c1)C(=O)NC1CC1 | 10.8% | 19.1% | 8% |
| COc1cccc(/C=C(\C#N)C(N)=O)c1 | 16.3% | 12.3% | 9.6% |
| COc1cc(/C=C(\C#N)C(N)=O)cc(I)c1O | 30.5% | 43.8% | 23% |
| N#C/C(=C\c1cccc(N2CCOCC2)c1)C(=O)NC1CC1 | 18.5% | 20.5% | 9.7% |
| N#C/C(=C\c1ccc(Br)cc1)C(N)=O | 11.6% | 15.9% | 13.6% |
| CN1CCN(c2ccc(/C=C(\C#N)C(=O)NC3CC3)cc2)CC1 | 37.4% | 47.8% | 21.8% |
| N#Cc1n[nH]nc1-c1ccccc1 | inactive | 11.2% | inactive |
| N#C/C(=C\c1ccncc1)C(N)=O | inactive | inactive | inactive |
| C/C(=C\c1ccccc1)CC(C#N)C(N)=O (stereo not given) | inactive | inactive | inactive |
| COc1ccc(/C=C(\C#N)C(=O)N[C@@H](CO)C(=O)NC2CC2)cc1 | 23% | 31.7% | 23.3% |
| CC(C)c1ccc(/C=C(\C#N)C(N)=O)cc1 | 23% | 24.6% | 19.4% |
| CN(C)c1ccc(CC(C#N)C(N)=O)cc1 (stereo not given) | 7.1% | 16.2% | inactive |
| N#C/C(=C\c1cccs1)C(N)=O | 28.4% | 23.9% | 15.7% |
| COc1cc(/C=C(\C#N)C(N)=O)cc(OC)c1OC | 15.6% | 19.3% | 17.8% |
| N#C/C(=C\c1ccc(Br)o1)C(=O)NC1CC1 | 15.6% | 23.9% | 26.9% |
| N#C/C(=C\c1ccc(N2CCOCC2)s1)C(N)=O | 23.2% | 29.1% | 38.6% |
| COC(=O)[C@H](CO)NC(=O)/C(C#N)=C/c1ccc(OC)cc1 | 20.3% | 21.1% | 21.4% |
| COc1cc(/C=C(\C#N)C(N)=O)ccc1OCc1ccccc1 | inactive | inactive | 16% |
| N#C/C(=C\c1ccc(O)cc1)C(=O)NCC1CCCO1 (stereo not given) | 46.4% | 44.4% | 16.8% |
| N#C/C(=C\c1ccc(C(=O)O)cc1)C(N)=O | 17.1% | 23.8% | 13.2% |
